Tests used:
[1] = tested on: Plasma; assay: Drug uptake in Sprague-Dawley rat plasma at 0.5 mg/joint measured after 8 weeks; assay type: ADME, cell-free; conditions: other, 1344 h, BLD = below limit of detection
[2] = target: 72 kDa type IV collagenase (Homo sapiens, UniProt P08253); assay: Inhibition of human recombinant MMP2 using MCA-Pro-Leu-Gly-Leu-Dpa-Ala-Arg-NH2.AcOH as substrate preincubated for 10 mins measured by fluorescence analysis
Outline: (§1)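 Catalytic domains of recombinant human MMPs were assayed with fluorogenic OmniMMP substrate in 50 mM Tris-HCl pH 7.5, 150 mM NaCl, 5 mM CaCl₂, 0.05% Brij-35. Enzyme was 1–10 nM and substrate 4–10 μM, optimized per assay. Enzyme was preincubated 10 min with varying inhibitor concentrations, and IC50 was calculated from runs done at least in duplicate.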

[3] = target: Matrix metalloproteinase-9 (Homo sapiens, UniProt P14780); assay: Inhibition of human recombinant MMP9 using MCA-Pro-Leu-Gly-Leu-Dpa-Ala-Arg-NH2.AcOH as substrate preincubated for 10 mins measured by fluorescence analysis; outline: as §1
Chain of Matrix metalloproteinase-9 (P14780 whole entry): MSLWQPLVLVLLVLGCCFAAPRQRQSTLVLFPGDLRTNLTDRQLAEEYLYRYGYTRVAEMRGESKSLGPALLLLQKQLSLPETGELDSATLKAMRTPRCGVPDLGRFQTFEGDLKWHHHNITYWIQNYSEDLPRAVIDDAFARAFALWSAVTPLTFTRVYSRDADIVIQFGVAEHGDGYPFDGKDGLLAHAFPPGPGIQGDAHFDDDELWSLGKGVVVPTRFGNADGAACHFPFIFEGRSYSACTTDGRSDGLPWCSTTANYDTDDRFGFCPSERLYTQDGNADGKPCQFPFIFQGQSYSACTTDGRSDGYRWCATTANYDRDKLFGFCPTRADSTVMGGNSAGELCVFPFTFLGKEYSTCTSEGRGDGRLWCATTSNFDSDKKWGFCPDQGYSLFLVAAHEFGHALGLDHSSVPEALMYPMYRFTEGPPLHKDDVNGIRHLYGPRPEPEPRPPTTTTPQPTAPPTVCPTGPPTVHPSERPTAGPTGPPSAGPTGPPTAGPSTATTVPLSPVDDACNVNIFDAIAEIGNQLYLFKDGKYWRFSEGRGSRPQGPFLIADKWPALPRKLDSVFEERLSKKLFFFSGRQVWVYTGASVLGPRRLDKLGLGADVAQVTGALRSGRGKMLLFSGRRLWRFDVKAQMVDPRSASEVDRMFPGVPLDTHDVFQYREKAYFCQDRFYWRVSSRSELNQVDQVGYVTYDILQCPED

[4] = target: T1, Interstitial collagenase (Homo sapiens, UniProt P03956); assay: Inhibition of human recombinant MMP1 using MCA-Pro-Leu-Gly-Leu-Dpa-Ala-Arg-NH2.AcOH as substrate preincubated for 10 mins measured by fluorescence analysis; outline: as §1
T1 sequence (P03956 whole entry): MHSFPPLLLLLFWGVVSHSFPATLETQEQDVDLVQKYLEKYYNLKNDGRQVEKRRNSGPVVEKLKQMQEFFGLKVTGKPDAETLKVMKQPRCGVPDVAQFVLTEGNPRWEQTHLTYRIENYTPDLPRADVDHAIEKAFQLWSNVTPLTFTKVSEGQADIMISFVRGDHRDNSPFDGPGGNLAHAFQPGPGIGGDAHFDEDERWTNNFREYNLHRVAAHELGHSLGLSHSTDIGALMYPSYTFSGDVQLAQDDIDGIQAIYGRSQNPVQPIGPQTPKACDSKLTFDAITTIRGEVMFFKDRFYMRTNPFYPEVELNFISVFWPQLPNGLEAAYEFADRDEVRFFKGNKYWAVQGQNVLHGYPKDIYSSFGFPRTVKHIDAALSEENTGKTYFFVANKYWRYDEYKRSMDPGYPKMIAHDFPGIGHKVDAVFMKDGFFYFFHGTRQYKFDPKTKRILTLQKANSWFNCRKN

[5] = target: Stromelysin-1 (Homo sapiens, UniProt P08254); assay: Inhibition of human recombinant MMP3 using MCAArg-Pro-Lys-Pro-Val-Glu-Nva-Trp-Arg-Lys(DNP)-NH2 as substrate preincubated for 10 mins measured by fluorescence analysis
Chain of Stromelysin-1 (P08254 whole entry, the tested form may be a part): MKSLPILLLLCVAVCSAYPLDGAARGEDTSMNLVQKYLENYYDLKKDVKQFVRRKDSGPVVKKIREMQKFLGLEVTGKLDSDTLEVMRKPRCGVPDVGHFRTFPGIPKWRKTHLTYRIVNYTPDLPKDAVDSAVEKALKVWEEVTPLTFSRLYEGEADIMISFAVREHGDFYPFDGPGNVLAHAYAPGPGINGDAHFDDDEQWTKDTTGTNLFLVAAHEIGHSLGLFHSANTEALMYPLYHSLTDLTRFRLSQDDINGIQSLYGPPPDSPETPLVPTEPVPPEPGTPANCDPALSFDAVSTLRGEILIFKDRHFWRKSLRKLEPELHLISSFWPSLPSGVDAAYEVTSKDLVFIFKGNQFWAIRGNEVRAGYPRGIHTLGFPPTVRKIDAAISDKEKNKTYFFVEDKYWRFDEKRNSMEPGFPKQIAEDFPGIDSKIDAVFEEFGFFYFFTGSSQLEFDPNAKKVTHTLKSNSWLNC
Outline: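 Catalytic domain of recombinant human MMP-3 was assayed with NFF-3 fluorogenic substrate in 50 mM MES pH 6.0, 10 mM CaCl₂, 0.05% Brij-35. Enzyme was 1–10 nM and substrate 4–10 μM. Enzyme was preincubated 10 min with varying inhibitor concentrations, and IC50 came from at least duplicate runs.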

[6] = tested on: Rattus norvegicus; assay: Toxicity in Sprague-Dawley rat assessed as adverse effects at 0.5 mg/kg, ia measured after 48 hrs; assay type: organism-based; set-up: dose 0.5 mg/kg; conditions: in vivo, other
[7] = organism: Rattus norvegicus; assay: Chondroprotective activity in Sprague-Dawley rat cartilage assessed as inhibition of MMP13-mediated C1,C2 release at 0.5 mg/joint, ia measured on day 14 by ELISA; assay type: functional
Outline: (§2)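 Male Sprague-Dawley rats (175−200 g, three per group) received one IA injection of 50 μL PBS holding 10 mg/mL suspension (sonicated, vortexed) into right knee. They were killed at 1, 7, 14 or 21 days, and tibial cartilage was collected. Cartilage was then challenged with 10 μg/mL APMA-activated human MMP-13 for 24 h at 37 °C in Tris pH 7.5. The reaction was stopped with 10 mM EDTA, and released C1,2C was measured by ELISA. Vehicle cartilage incubated with or without MMP-13 defined 100% and 0%.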

[8] = target: Disintegrin and metalloproteinase domain-containing protein 17 (Homo sapiens, UniProt P78536); assay: Inhibition of human recombinant TACE using MCA-Pro-Leu-Ala-Gln-Ala-Val-Dpa-Arg-Ser-Ser-Ser-Arg-NH2 as substrate preincubated for 10 mins measured by fluorescence analysis
Chain of Disintegrin and metalloproteinase domain-containing protein 17 (P78536 whole entry, the tested form may be a part): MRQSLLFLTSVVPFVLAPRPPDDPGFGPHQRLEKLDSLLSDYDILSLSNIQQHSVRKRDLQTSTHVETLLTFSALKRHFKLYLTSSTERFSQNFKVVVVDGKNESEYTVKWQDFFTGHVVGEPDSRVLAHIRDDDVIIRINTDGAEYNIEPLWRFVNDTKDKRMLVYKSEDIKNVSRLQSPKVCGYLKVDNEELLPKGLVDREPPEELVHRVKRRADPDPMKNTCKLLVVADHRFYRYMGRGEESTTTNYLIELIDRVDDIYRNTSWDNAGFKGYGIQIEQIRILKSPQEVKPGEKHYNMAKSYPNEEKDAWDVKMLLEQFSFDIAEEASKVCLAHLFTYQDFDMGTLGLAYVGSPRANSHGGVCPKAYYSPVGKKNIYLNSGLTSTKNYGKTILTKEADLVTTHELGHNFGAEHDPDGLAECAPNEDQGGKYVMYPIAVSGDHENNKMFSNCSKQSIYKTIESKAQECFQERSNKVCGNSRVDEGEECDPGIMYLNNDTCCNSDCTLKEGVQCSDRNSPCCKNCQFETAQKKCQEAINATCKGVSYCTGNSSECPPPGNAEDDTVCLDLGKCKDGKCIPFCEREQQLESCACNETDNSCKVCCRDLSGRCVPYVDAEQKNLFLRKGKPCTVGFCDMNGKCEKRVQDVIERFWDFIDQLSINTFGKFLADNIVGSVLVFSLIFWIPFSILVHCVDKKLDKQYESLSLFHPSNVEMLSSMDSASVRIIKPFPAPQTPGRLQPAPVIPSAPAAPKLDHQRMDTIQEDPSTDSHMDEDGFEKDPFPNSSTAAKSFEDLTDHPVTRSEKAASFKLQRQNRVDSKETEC
Outline: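 Recombinant human TACE was assayed with its fluorogenic peptide substrate in 25 mM Tris-HCl pH 9, 1.25 μM Zn(OAc)₂, 0.005% Brij-35. Enzyme was 1–10 nM and substrate 4–10 μM. Enzyme was preincubated 10 min with varying inhibitor concentrations, and IC50 came from at least duplicate runs.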

[9] = tested on: Plasma; assay: Drug uptake in Sprague-Dawley rat plasma at 1 mg/kg, iv measured after 8 weeks; assay type: ADME, organism-based; set-up: dose 1 mg/kg, route intravenous; conditions: in vivo, 1344 h, BLD = below limit of detection
[10] = tested on: Rattus norvegicus; assay: Toxicity in Sprague-Dawley rat assessed as joint irritation at 0.5 mg/kg, ia measured after 48 hrs; assay type: organism-based; set-up: dose 0.5 mg/kg; conditions: in vivo, other
[11] = tested on: Rattus norvegicus; assay: Toxicity in Sprague-Dawley rat assessed as joint irritation at 0.5 mg/kg, ia measured after 3 weeks; assay type: organism-based; set-up: dose 0.5 mg/kg; conditions: in vivo, other, 504 h
[12] = target: Collagenase 3 (Homo sapiens, UniProt P45452); assay: Inhibition of human recombinant MMP13 using MCA-Pro-Cha-Gly-Nva-His-Ala-Dpa-NH2 as substrate preincubated for 10 mins measured by fluorescence analysis
Outline: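 Catalytic domain of recombinant human MMP-13 was assayed with fluorogenic substrate in 50 mM Tris-HCl pH 7.5, 150 mM NaCl, 5 mM CaCl₂, 0.05% Brij-35. Enzyme was 1–10 nM and substrate 4–10 μM. It was preincubated 10 min with varying inhibitor concentrations, and IC50 came from at least duplicate runs.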

[13] = target: Matrix metalloproteinase-14 (Homo sapiens, UniProt P50281); assay: Inhibition of human recombinant MMP14 using MCA-Pro-Leu-Gly-Leu-Dpa-Ala-Arg-NH2.AcOH as substrate preincubated for 10 mins measured by fluorescence analysis; outline: as §1
[14] = tested on: Plasma; assay: Drug uptake in Sprague-Dawley rat plasma at 100 mg/kg, ip measured after 8 weeks; assay type: ADME, organism-based; set-up: dose 100 mg/kg, route intraperitoneal; conditions: in vivo, 1344 h, BLD = below limit of detection
[15] = target: Macrophage metalloelastase (Homo sapiens, UniProt P39900); assay: Inhibition of human recombinant MMP12 using MCA-Pro-Leu-Gly-Leu-Dpa-Ala-Arg-NH2.AcOH as substrate preincubated for 10 mins measured by fluorescence analysis; outline: as §1
Chain of Macrophage metalloelastase (P39900 whole entry): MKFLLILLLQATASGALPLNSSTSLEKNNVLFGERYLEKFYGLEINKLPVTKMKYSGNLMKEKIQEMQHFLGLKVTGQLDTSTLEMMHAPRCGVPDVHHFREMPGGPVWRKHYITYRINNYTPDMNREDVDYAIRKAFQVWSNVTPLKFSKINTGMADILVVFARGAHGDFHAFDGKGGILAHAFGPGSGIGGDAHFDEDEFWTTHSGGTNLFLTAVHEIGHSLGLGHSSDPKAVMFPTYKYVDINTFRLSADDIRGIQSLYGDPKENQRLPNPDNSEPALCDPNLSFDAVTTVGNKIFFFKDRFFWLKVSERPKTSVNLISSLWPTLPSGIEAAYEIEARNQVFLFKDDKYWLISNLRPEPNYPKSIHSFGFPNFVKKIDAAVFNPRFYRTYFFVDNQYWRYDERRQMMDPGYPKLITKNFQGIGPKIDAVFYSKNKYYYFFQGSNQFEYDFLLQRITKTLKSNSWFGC

[16] = Drug uptake in Sprague-Dawley rat cartilage at 0.5 mg/joint measured after 21 days; assay type: ADME, tissue-based, Cartilage tissue; conditions: read-out: Drug uptake
[17] = tested on: Cartilage tissue; assay: Inhibition of collagen degradation in bovine articular cartilage assessed as inhibition of interlukein-1alpha/oncostatin M-induced C1,C2 release measured after 11 days by ELISA; assay type: functional, tissue-based; conditions: Bos taurus
Outline: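 Freshly isolated bovine articular cartilage pieces (~3 mm²) were stimulated with 5 ng/mL IL-1α plus 50 ng/mL OSM, with or without compound, for 11 days. Medium was refreshed twice weekly. Collagen degradation products in the conditioned medium were quantified by C1,2C ELISA.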

[18] = Drug uptake in Sprague-Dawley rat synovial lavage at 0.5 mg/joint measured on day 56; assay type: ADME; conditions: in vivo, other, BLD = below limit of detection
[19] = Metabolic stability in rat microsomes assessed as unmetabolized compound after 60 mins; assay type: ADME, Microsome; conditions: read-out: Stability
[20] = Drug uptake in Sprague-Dawley rat cartilage at 0.5 mg/joint measured on day 56; assay type: ADME, tissue-based, Cartilage tissue; conditions: read-out: Drug uptake
[21] = organism: Rattus norvegicus; assay: Toxicity in Sprague-Dawley rat assessed as ability to use limbs at 0.5 mg/joint measured on day 56; assay type: organism-based; conditions: in vivo, other
[22] = target: Neutrophil collagenase (Homo sapiens, UniProt P22894); assay: Inhibition of human recombinant MMP8 using MCA-Pro-Leu-Gly-Leu-Dpa-Ala-Arg-NH2.AcOH as substrate preincubated for 10 mins measured by fluorescence analysis; outline: as §1
Chain of Neutrophil collagenase (P22894 whole entry): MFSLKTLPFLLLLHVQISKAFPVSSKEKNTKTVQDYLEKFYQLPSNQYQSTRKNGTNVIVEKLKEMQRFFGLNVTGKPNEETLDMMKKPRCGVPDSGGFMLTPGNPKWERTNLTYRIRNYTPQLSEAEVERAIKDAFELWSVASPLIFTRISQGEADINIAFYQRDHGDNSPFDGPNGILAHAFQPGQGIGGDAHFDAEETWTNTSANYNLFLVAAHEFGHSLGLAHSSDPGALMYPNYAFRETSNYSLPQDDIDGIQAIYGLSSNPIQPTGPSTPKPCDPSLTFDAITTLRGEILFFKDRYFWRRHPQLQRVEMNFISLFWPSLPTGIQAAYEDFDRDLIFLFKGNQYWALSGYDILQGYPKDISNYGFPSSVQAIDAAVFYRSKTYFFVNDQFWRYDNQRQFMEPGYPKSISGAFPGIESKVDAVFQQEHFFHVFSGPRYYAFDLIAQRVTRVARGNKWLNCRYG

[23] = target: T2, A disintegrin and metalloproteinase with thrombospondin motifs 4 (Homo sapiens, UniProt O75173); assay: Inhibition of human recombinant aggrecanase 1 using aggrecan-IGD as substrate measured after 15 mins by ELISA
T2 sequence (O75173 whole entry): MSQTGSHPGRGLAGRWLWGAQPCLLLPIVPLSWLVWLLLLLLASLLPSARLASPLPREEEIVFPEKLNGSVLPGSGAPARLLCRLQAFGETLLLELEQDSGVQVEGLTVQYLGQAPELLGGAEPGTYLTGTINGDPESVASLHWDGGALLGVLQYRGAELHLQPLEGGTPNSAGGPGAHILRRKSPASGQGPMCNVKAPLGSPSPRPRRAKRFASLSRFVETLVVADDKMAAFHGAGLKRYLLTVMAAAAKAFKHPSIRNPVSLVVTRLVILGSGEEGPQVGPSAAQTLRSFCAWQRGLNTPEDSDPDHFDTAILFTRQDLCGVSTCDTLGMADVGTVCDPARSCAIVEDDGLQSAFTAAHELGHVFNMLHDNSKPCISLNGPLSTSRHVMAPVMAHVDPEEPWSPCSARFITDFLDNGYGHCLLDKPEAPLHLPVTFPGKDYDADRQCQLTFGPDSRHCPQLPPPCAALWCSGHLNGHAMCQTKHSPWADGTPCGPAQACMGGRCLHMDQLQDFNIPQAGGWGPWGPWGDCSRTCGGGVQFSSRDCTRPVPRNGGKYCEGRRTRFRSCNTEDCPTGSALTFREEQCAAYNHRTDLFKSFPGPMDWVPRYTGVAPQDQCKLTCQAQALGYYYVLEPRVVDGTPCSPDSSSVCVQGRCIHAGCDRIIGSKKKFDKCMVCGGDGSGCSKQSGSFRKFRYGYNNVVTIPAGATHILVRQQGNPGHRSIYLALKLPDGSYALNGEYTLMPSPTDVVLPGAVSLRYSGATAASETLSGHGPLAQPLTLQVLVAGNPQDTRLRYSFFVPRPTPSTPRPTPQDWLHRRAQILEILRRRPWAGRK
Outline: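 Aggrecanase-1 was run in 50 mM Tris-HCl pH 7.5, 150 mM NaCl, 5 mM CaCl₂, 0.05% Brij-35, with 100 nM recombinant human aggrecan interglobular domain as substrate, for 15 min at 37 °C. The reaction was stopped with EDTA, and ARGSVIL neoepitopes were quantified by ELISA.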

[24] = tested on: Plasma; assay: Drug uptake in Sprague-Dawley rat plasma at 0.5 mg/kg, ia measured after 8 weeks; assay type: ADME, organism-based; set-up: dose 0.5 mg/kg; conditions: in vivo, other, 1344 h, BLD = below limit of detection
[25] = tested on: Plasma; assay: Drug uptake in Sprague-Dawley rat plasma at 100 mg/kg, po measured after 8 weeks; assay type: ADME, organism-based; set-up: dose 100 mg/kg, route oral; conditions: in vivo, 1344 h, BLD = below limit of detection
[26] = tested on: Rattus norvegicus; assay: Toxicity in Sprague-Dawley rat assessed as adverse effects at 0.5 mg/kg, ia measured after 3 weeks; assay type: organism-based; set-up: dose 0.5 mg/kg; conditions: in vivo, other, 504 h
[27] = organism: Rattus norvegicus; assay: Chondroprotective activity in Sprague-Dawley rat cartilage assessed as inhibition of MMP13-mediated C1,C2 release at 0.5 mg/joint, ia measured after 24 hrs by ELISA; assay type: functional; outline: as §2
[28] = organism: Rattus norvegicus; assay: Toxicity in Sprague-Dawley rat assessed as impaired use of limbs at 0.5 mg/joint measured on day 56; assay type: organism-based; conditions: in vivo, other
[29] = Metabolic stability in human microsomes assessed as unmetabolized compound after 60 mins; assay type: ADME, Microsome; conditions: read-out: Stability
[30] = organism: Rattus norvegicus; assay: Chondroprotective activity in Sprague-Dawley rat cartilage assessed as inhibition of MMP13-mediated C1,C2 release at 0.5 mg/joint, ia measured on day 21 by ELISA; assay type: functional; outline: as §2
[31] = target: T3, Matrilysin (Homo sapiens, UniProt P09237); assay: Inhibition of human recombinant MMP7 using MCA-Pro-Leu-Gly-Leu-Dpa-Ala-Arg-NH2.AcOH as substrate preincubated for 10 mins measured by fluorescence analysis; outline: as §1
T3 sequence (P09237 whole entry): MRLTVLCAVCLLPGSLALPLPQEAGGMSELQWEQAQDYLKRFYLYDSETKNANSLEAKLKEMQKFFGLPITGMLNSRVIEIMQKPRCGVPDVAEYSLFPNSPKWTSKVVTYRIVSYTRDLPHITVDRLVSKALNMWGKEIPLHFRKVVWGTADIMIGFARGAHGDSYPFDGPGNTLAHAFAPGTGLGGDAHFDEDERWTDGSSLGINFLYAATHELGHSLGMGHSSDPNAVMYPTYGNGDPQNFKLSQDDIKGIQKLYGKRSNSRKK

[32] = organism: Rattus norvegicus; assay: Chondroprotective activity in Sprague-Dawley rat cartilage assessed as inhibition of MMP13-mediated C1,C2 release at 0.5 mg/joint, ia measured on day 7 by ELISA; assay type: functional; outline: as §2
[33] = Drug uptake in Sprague-Dawley rat synovial lavage at 0.5 mg/joint measured after 21 days; assay type: ADME; conditions: read-out: Drug uptake

Chain of 72 kDa type IV collagenase (P08253 whole entry, the tested form may be a part): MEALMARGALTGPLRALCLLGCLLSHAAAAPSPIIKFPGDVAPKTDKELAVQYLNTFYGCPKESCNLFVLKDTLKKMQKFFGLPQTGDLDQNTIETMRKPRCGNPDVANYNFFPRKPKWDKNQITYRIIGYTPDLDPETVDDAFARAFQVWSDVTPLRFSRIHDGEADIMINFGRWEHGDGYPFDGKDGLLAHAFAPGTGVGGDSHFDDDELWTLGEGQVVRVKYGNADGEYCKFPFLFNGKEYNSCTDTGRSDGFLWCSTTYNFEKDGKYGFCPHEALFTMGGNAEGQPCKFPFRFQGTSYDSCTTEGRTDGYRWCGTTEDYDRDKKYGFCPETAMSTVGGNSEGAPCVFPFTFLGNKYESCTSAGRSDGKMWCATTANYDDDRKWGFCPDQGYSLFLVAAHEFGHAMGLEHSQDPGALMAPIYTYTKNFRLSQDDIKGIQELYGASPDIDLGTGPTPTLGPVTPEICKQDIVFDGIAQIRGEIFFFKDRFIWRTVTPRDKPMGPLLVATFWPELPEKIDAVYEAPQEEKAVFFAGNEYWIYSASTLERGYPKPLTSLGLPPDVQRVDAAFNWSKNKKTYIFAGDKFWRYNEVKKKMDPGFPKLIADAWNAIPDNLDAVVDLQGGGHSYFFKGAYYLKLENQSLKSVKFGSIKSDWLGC

## Cc1c(C(=O)O)ccc2c1CC[C@@H]2NC(=O)c1cc(C(=O)NCc2ccc3c(c2)NC(=O)CO3)nc2ccnn12
[1]
  Cp: BLD
[2]
  IC50: > 20 µM
[3]
  IC50: > 20 µM
[4]
  IC50: > 20 µM
[5]
  IC50: 8.2 µM
[6]
  Activity: Non-toxic
[7]
  inhibition (INH): 100%
[8]
  IC50: > 20 µM
[9]
  Cp: BLD
[10]
  Activity: Non-toxic
[11]
  Activity: Non-toxic
[12]
  IC50: 0.03 nM
[13]
  IC50: > 20 µM
[14]
  Cp: BLD
[15]
  IC50: 0.655 µM
[16]
  concentration at 504 h: 4090 nM
[17]
  inhibition: Dose-dependent effect
[17]; 264 h
  IC50: 0.02 µM
[18]
  Drug uptake: BLD
[19]
  remaining at 1 h: 95%
[20]
  concentration at 56 days: ≥ 2000 nM
[21]
  Activity: Non-toxic
[22]
  IC50: 3.2 µM
[23]
  IC50: 2.4 µM
[24]
  Cp: BLD
[25]
  Cp: BLD
[26]
  Activity: Non-toxic
[27]
  inhibition (INH): 100%
[28]
  Activity: Non-toxic
[29]
  remaining at 1 h: 96%
[30]
  inhibition (INH): 100%
[31]
  IC50: > 20 µM
[32]
  inhibition (INH): 100%
[33]
  concentration at 504 h: 300 nM
